Experimental data as given in ChEMBL document CHEMBL3397043, “Synthesis, anticandidal activity of N(3)-(4-methoxyfumaroyl)-(S)-2,3-diaminopropanoic amide derivatives--novel inhibitors of glucosamine-6-phosphate synthase” (Eur J Med Chem, 2015).

Experiments:
[1] = system: Candida albicans; test: Antimicrobial activity against Candida albicans ATCC 10231 assessed as growth inhibition serial 2-fold dilution microtitre plate method; assay type: functional
Summary of the method: (§1)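 MIC by serial 2-fold broth dilution in microtitre plates. Medium was YNB with ammonium sulfate as nitrogen source, pH 5.0. Growth was compared with control cultures and read on a microplate reader.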

[2] = system: Nakaseomyces glabratus; test: Antimicrobial activity against Candida glabrata DSM 11226 assessed as growth inhibition serial 2-fold dilution microtitre plate method; assay type: functional; summary of the method: as §1
[3] = system: Candida parapsilosis; test: Antimicrobial activity against Candida parapsilosis DSM 5784 assessed as growth inhibition serial 2-fold dilution microtitre plate method; assay type: functional; settings: Lodderomyces parapsilosis; summary of the method: as §1
[4] = system: Staphylococcus aureus; test: Antimicrobial activity against Staphylococcus aureus ATCC 29213 assessed as growth inhibition serial 2-fold dilution microtitre plate method; assay type: functional
Summary of the method: (§2)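 Bacterial MIC in Mueller Hinton Broth 2 (acid casein hydrolysate, beef extract, starch), pH 7.3. Growth was compared with control cultures and read on a microplate reader.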

[5] = system: Staphylococcus epidermidis; test: Antimicrobial activity against Staphylococcus epidermidis PCM 2118 assessed as growth inhibition serial 2-fold dilution microtitre plate method; assay type: functional; summary of the method: as §2
[6] = system: Escherichia coli; test: Antimicrobial activity against Escherichia coli PCM 2560 assessed as growth inhibition serial 2-fold dilution microtitre plate method; assay type: functional; summary of the method: as §2
[7] = system: Bacillus subtilis; test: Antimicrobial activity against Bacillus subtilis ATCC 9372 assessed as growth inhibition serial 2-fold dilution microtitre plate method; assay type: functional; summary of the method: as §2
[8] = system: Pseudomonas aeruginosa; test: Antimicrobial activity against Pseudomonas aeruginosa ATCC 2756 assessed as growth inhibition serial 2-fold dilution microtitre plate method; assay type: functional; summary of the method: as §2
[9] = Inhibition of Candida albicans glucosamine-6-phosphate synthase assessed as glucosamine-6-phosphate by Elson-Morgan method
Summary of the method: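 Enzyme source: cell-free extract of C. albicans GlcN-6-P synthase overproduced in E. coli. Incubated 37 °C for 30 min, stopped by 100 °C for 1 min. GlcN-6-P measured by modified Elson-Morgan. IC50 is the concentration giving 50% inhibition.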

[10] = Binding affinity to immobilized artificial membrane PC DD2 (unknown origin) by UV/Vis detector model
Summary of the method: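 HPLC on an IAM PC DD2 column (3 cm × 4.6 mm, 300 Å pores). Mobile phase 0.1 M phosphate buffer pH 7.2 at 1 mL/min, UV detection at 254 nm. Dead time t0 taken from citric acid retention. Capacity factor k'IAM = (tr − t0)/t0, reported as log k'IAM.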

Structure (SMILES)	MIC [1]	MIC [2]	MIC [3]	MIC [4]	MIC [5]	MIC [6]	MIC [7]	MIC [8]	IC50 [9]	log K [10]
COC(=O)/C=C/C(=O)NC[C@H](N)C(=O)N(C)C.Cl	512 µg/mL	> 1020 µg/mL	> 1020 µg/mL	> 1020 µg/mL	> 1020 µg/mL	> 1020 µg/mL	> 1020 µg/mL	> 1020 µg/mL	2890 µM	0.118
COC(=O)/C=C/C(=O)NC[C@H](N)C(N)=O.Cl	4 µg/mL	> 1020 µg/mL	> 1020 µg/mL	> 1020 µg/mL	> 1020 µg/mL	> 1020 µg/mL	> 1020 µg/mL	> 1020 µg/mL	80.7 µM	-0.362
COC(=O)/C=C/C(=O)NC[C@H](N)C(=O)O	> 2000 µg/mL	> 2000 µg/mL	> 2000 µg/mL	> 2000 µg/mL	> 2000 µg/mL	> 2000 µg/mL	> 2000 µg/mL	> 2000 µg/mL	4.03 µM	-0.812
CNC(=O)[C@@H](N)CNC(=O)/C=C/C(=O)OC.Cl	32 µg/mL	> 1020 µg/mL	> 1020 µg/mL	> 1020 µg/mL	> 1020 µg/mL	> 1020 µg/mL	> 1020 µg/mL	> 1020 µg/mL	127 µM	-0.193
